Data taken from ChEMBL document CHEMBL3085701, “Optimization of novel indole-2-carboxamide inhibitors of neurotropic alphavirus replication” (J Med Chem, 2013).

Columns and labels:
Brain [1] = experiment: Drug level in C57BL/6 mouse brain at 20 mg/kg, ip after 2 hrs; assay type: ADME, organism-based; design: dose 20 mg/kg, route intraperitoneal; conditions: in vivo, BLD = below limit of detection
Procedure, shortened: (§1)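 Female C57BL/6 mice were given a single IP dose in 2% sterile DMSO/PBS. At each time point, duplicate mice had blood taken by cardiac puncture. They were then perfused with PBS, and the cerebrum was harvested and flash frozen on dry ice. Brain drug levels were quantified by LC/MS/MS and reported as ng/g; BLQ means below the limit of quantitation.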

[2] = Plasma concentration in C57BL/6 mouse at 20 mg/kg, ip after 2 hrs; assay type: ADME, organism-based; design: dose 20 mg/kg, route intraperitoneal
Procedure, shortened: (§2)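 C57BL/6 female mice given a single IP injection of compound in 2% sterile DMSO/PBS, at the stated dose. Duplicate mice per time point. Blood taken by cardiac puncture into EDTA and plasma separated. Cerebrum harvested after PBS perfusion and flash-frozen. Drug quantified by LC/MS/MS as ng/mL plasma or ng/g brain.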

[3] = Drug level in C57BL/6 mouse brain at 20 mg/kg, ip after 30 mins; assay type: ADME, organism-based; design: dose 20 mg/kg, route intraperitoneal; conditions: read-out: Drug uptake; procedure, shortened: as §2
[4] = Cytotoxicity against human BE(2)-C cells assessed as cell viability at 25 uM after 24 hrs by MTT assay relative to control; assay type: cell-based; conditions: read-out: Activity
Fort Morgan virus = experiment: Antiviral activity against Fort Morgan virus infected in human BE(2)-C cells assessed as reduction of viral titer at 25 uM after 24 hrs by plaque reduction assay (reference value: 47.1 +/- 10.5 x 10^6 pfu/ml); assay type: functional
[5] = Cytotoxicity against human BE(2)-C cells after 18 to 20 hrs by MTT assay; assay type: cell-based
[6] = tested on: Western equine encephalitis virus; experiment: Antiviral activity against Western equine encephalomyelitis virus infected in human BE(2)-C cells assessed as inhibition of viral RNA replication after 18 to 20 hrs by luciferase reporter gene assay; assay type: functional, cell-based
[7] = tested on: Western equine encephalitis virus; experiment: Antiviral activity against Western equine encephalomyelitis virus infected in human BE(2)-C cells assessed as reduction of viral titer at 25 uM after 24 hrs by plaque reduction assay (reference value: 25.7 +/- 5.2 x 10^6 pfu/ml); assay type: functional
Brain [8] = experiment: Drug level in C57BL/6 mouse brain at 20 mg/kg, ip after 12 hrs; assay type: ADME, organism-based; design: dose 20 mg/kg, route intraperitoneal; conditions: in vivo, BLD = below limit of detection; procedure, shortened: as §1
[9] = Kinetic solubility of the compound; assay type: physicochemical
[10] = target: MDR1 (ABCB1, P-glycoprotein) (Homo sapiens, UniProt P08183); experiment: Inhibition of human MDR1 expressed in MDCK2 cells assessed as increase of rhodamine 123 uptake at 30 uM up to 240 mins relative to control; assay type: ADME, cell-based, MDCK-II; conditions: MDCK2 cells expressing human MDR1, probe rhodamine 123
Procedure, shortened: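 Confluent MDR1-MDCKII cells (human Pgp-transfected) given fresh DMEM with 10 μM rhodamine 123, plus vehicle, tariquidar (5 μM) or compound (30 μM). Uptake at 37°C from 1 to 240 min, stopped by ice-cold PBS washes. Fluorescence read at ex 525/em 560-640 nm. Result expressed as % of same-day tariquidar effect, (Cav−Cveh)*100/(Ctar−Cveh). Triplicates on ≥3 occasions.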

Plasma [11] = experiment: Plasma concentration in C57BL/6 mouse at 20 mg/kg, ip after 12 hrs; assay type: ADME, organism-based; design: dose 20 mg/kg, route intraperitoneal; conditions: in vivo, BLD = below limit of detection; procedure, shortened: as §2
[12] = Half life in Balb-C mouse liver microsomes; assay type: ADME, Microsome
Procedure, shortened: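 Compound incubated with Balb-C mouse liver microsomes, and half-life determined for oxidative metabolism. Values are means of ≥2 independent incubations.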

[13] = Plasma concentration in C57BL/6 mouse at 20 mg/kg, ip after 30 mins; assay type: ADME, organism-based; design: dose 20 mg/kg, route intraperitoneal; procedure, shortened: as §2
[14] = Therapeutic index, ratio of CC50 for human BE(2)-C cells to IC50 for Western equine encephalitis virus; conditions: read-out: Ratio CC50/IC50
Brain [15] = experiment: Drug level in C57BL/6 mouse brain at 30 mg/kg, ip after 30 mins; assay type: ADME, organism-based; design: dose 30 mg/kg, route intraperitoneal; conditions: in vivo, 0.5 h, BLD = below limit of detection; procedure, shortened: as §1
[16] = Plasma concentration in C57BL/6 mouse at 30 mg/kg, ip after 2 hrs; assay type: ADME, organism-based; design: dose 30 mg/kg, route intraperitoneal; procedure, shortened: as §2
Plasma [17] = experiment: (§3) Plasma concentration in C57BL/6 mouse at 30 mg/kg, ip after 12 hrs; assay type: ADME, organism-based; design: dose 30 mg/kg, route intraperitoneal; conditions: mouse, in vivo, 12 h, BLD = below limit of detection; procedure, shortened: as §2
Brain [18] = experiment: Drug level in C57BL/6 mouse brain at 30 mg/kg, ip after 2 hrs; assay type: ADME, organism-based; design: dose 30 mg/kg, route intraperitoneal; conditions: in vivo, BLD = below limit of detection; procedure, shortened: as §1
[19] = Plasma concentration in C57BL/6 mouse at 30 mg/kg, ip after 30 mins; assay type: ADME, organism-based; design: dose 30 mg/kg, route intraperitoneal; procedure, shortened: as §2
Brain [20] = experiment: Drug level in C57BL/6 mouse brain at 30 mg/kg, ip after 12 hrs; assay type: ADME, organism-based; design: dose 30 mg/kg, route intraperitoneal; conditions: in vivo, BLD = below limit of detection; procedure, shortened: as §1
[21] = as §3; assay type: ADME, organism-based; design: dose 30 mg/kg, route intraperitoneal; conditions: C57BL/6, mouse, plasma; procedure, shortened: as §2

MDR1 (ABCB1, P-glycoprotein), sequence (P08183 whole entry): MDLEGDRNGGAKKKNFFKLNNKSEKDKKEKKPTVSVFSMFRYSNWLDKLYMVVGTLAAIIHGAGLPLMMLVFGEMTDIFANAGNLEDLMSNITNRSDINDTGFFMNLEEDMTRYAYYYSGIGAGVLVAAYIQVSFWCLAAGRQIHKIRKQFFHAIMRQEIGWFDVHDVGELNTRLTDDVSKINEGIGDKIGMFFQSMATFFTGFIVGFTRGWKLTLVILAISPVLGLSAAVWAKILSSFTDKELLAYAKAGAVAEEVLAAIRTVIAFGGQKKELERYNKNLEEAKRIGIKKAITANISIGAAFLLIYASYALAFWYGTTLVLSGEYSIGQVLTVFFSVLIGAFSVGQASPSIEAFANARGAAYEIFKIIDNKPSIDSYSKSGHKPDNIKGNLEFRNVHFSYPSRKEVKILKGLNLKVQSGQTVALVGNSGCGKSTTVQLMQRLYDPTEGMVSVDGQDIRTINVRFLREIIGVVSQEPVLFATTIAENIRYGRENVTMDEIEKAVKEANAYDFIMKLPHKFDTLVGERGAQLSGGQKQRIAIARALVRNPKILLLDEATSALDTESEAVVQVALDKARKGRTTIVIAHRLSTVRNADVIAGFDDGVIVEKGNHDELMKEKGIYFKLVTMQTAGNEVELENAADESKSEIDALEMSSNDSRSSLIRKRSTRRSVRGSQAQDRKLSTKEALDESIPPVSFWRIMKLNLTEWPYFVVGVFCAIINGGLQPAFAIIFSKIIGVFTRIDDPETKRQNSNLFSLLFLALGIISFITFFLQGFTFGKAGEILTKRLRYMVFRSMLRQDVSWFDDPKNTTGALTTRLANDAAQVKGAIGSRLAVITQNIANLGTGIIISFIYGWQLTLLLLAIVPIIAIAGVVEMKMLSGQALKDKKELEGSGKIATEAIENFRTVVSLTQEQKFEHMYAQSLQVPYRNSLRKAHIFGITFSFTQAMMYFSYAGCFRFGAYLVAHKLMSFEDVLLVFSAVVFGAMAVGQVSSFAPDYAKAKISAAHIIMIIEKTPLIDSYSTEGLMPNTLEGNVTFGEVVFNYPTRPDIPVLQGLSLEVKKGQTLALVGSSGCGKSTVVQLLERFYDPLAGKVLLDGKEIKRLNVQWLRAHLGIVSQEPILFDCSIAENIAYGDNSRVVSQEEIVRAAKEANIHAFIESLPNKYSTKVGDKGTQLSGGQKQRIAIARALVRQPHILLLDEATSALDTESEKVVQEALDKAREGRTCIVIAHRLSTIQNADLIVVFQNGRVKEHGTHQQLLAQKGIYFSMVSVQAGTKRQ

## O=C(NCCc1ccncc1)C1CCN(C(=O)c2cccn2Cc2ccc(Cl)cc2)CC1
Brain [1]
  Drug uptake: BLD
[2]
  concentration at 2 h: 5 ng/mL
[3]
  concentration at 0.5 h: 19 ng/g
[4]
  viability at 24 h, 25 µM: 59.1%
Fort Morgan virus
  Activity: 23.8 ×10⁶ PFU/ml
[5]; BE(2)-C cells
  CC50: > 100 µM
[6]
  IC50: 0.7 µM
[7]
  Activity: 4.9 ×10⁶ PFU/ml
Brain [8]
  Drug uptake: BLD
[9]
  Kinetic_solubility: 125 µM
[10]
  inhibition at 4 h, 30 µM: -1.2%
Plasma [11]
  Cp: BLD
[12]
  t1/2: 2.9 min
[13]
  concentration at 0.5 h: 124 ng/mL

## O=C(NCCc1ccncc1)C1CCN(C(=O)c2cc3ccccc3n2Cc2c(F)cccc2F)CC1
[14]
  selectivity ratio: 50
[5]; be(2)-c
  CC50: 34.5 µM
[6]
  IC50: 1.3 µM
[10]
  inhibition at 4 h, 30 µM: 28.5%

## C[C@@H](NC(=O)C1CCN(C(=O)c2cc3ccccc3n2Cc2ccc(Cl)cc2)CC1)c1ccccc1
Brain [15]
  Drug uptake: BLD
[16]
  concentration at 2 h: 30 ng/mL
[4]
  viability at 24 h, 25 µM: 36.7%
Plasma [17]
  Cp: BLD
Fort Morgan virus
  Activity: 39.3 ×10⁶ PFU/ml
[5]; BE(2)-C cells
  CC50: > 100 µM
[6]
  IC50: 6.5 µM
[7]
  Activity: 8.8 ×10⁶ PFU/ml
[9]
  Kinetic_solubility: 8 µM
Brain [18]
  Drug uptake: BLD
[10]
  inhibition at 4 h, 30 µM: 24.4%
[19]
  concentration at 0.5 h: 10 ng/mL
Brain [20]
  Drug uptake: BLD
[12]
  t1/2: 2.1 min

## O=C(NCCc1ccncc1)C1CCN(C(=O)c2cc3ccccc3n2Cc2ccc(Cl)cc2)CC1
Brain [15]
  Drug uptake: BLD
[16]
  concentration at 2 h: 79 ng/mL
[4]
  viability at 24 h, 25 µM: 60.7%
[21]
  concentration at 12 h: 23 ng/mL
Fort Morgan virus
  Activity: 4.9 ×10⁶ PFU/ml
[5]; be(2)-c
  CC50: 49.9 µM
[6]
  IC50: 0.5 µM
[7]
  Activity: 0.5 ×10⁶ PFU/ml
[9]
  Kinetic_solubility: 31 µM
Brain [18]
  Drug uptake: BLD
[10]
  inhibition at 4 h, 30 µM: 30.9%
[19]
  concentration at 0.5 h: 59 ng/mL
Brain [20]
  Drug uptake: BLD
[12]
  t1/2: 11.5 min
